Key:
[1] = target: GABA-A receptor; anion channel; experiment: Inhibitory concentration against specific binding of [3H]diazepam to Benzodiazepine receptor in rat brain; type: tissue-based
[2] = organism: Rattus norvegicus; experiment: Percent change in conflict responding in Long-Evans rats; type: functional
Procedure, shortened: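 Long-Evans rats on a modified Geller–Seifter conflict schedule. Dosed by oral gavage at 25 mg/kg as a 0.5% methylcellulose suspension, with chlordiazepoxide at 20 mg/kg. Read-out is percent change in conflict responding, mean ±.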

[3] = target: T1, GABA-A receptor; anion channel (Rattus norvegicus) (UniProt O09028+P15431+P18506+P18508+P19969+P20236+P23574+P23576+P28471+P28473+P30191+P62813+P63079+P63138+Q91ZM7+Q9ES14); experiment: Inhibition of [3H]-diazepam binding to rat brain GABA-A benzodiazepine receptor at 100 uM
[4] = target: T1, GABA-A receptor; anion channel (Rattus norvegicus); experiment: Inhibition of [3H]diazepam binding to rat brain GABA-A Benzodiazepine receptor at 100 uM

| SMILES | IC50 [1] | Change [2] | also measured |
| --- | --- | --- | --- |
| C[C@H](c1ccccc1)n1cnc2c(N(C)C)ncnc21 | 100000 nM |  |  |
| C[C@@H](c1ccccc1)n1cnc2c(N(C)C)ncnc21 |  | 5% |  |
| CN(C)c1ncnc2c1ncn2Cc1cccc(O)c1 |  | 2% |  |
| CC(=O)Oc1cccc(Cn2cnc3c(N(C)C)ncnc32)c1 |  | 2% |  |
| CSc1ncnc2c1ncn2Cc1ccccc1 |  | 13% |  |
| CC(c1cccc(O)c1)n1cnc2c(O)ncnc21 (racemic) | 2200 nM |  |  |
| CC(=O)Oc1cccc(C(C)n2cnc3c(N(C)C)ncnc32)c1 (racemic) | 380 nM |  |  |
| CC(c1cccc(O)c1)n1cnc2c(N(C)C)ncnc21 (racemic) | 480 nM | -7% |  |
| CC(c1cccc(N)c1)n1c(Br)nc2c(N(C)C)ncnc21 (racemic) | 520 nM | 5% |  |
| CSc1ncnc2c1ncn2C(C)c1cccc(OC(C)=O)c1 (racemic) | 1700 nM |  |  |
| CC(c1cccc(N)c1)n1cnc2c(N(C)C)ncnc21 (racemic) | 160 nM | -22% |  |
| CSc1ncnc2c1ncn2C(C)c1cccc(O)c1 (racemic) | 1200 nM |  |  |
| CC(=O)Oc1cccc(C(C)n2cnc3c(O)ncnc32)c1 (racemic) |  |  | inhibition [3]: 68% |
| CC(c1cccc(O)c1)n1cnc2c(S)ncnc21 (racemic) |  |  | inhibition [4]: 64% |
